Screening results from PubChem BioAssay.
CSC inhib: cancer stem cell viability inhibitors, primary screen, luminescence; cancer stem cell-like cells viability; inhibition, % at 7.5 µM; hit rate 1.1% among 300,000; in the data active = inhibition above about 75%; tested in HMLE shEcad cells
Mdm2-MdmX inh: inhibitors of human Mdm2-MdmX association, primary screen, cell-based, luminescence, split luciferase, SaOS-2, uHTS. Protein Mdm4 (Homo sapiens) + E3 ubiquitin-protein ligase Mdm2 (Homo sapiens), …. SaOS-2 split-luciferase Mdm2/MdmX complementation. inhibition, % at 8 µM. hit rate 3% among 330,000. AID 485346, 2010;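 active = inhibition of at least 50% at 8 µM in the primary screen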
SKKanGAS inh: S. pyogenes SKKanGAS growth inhibitors in kanamycin, primary screen, streptokinase expression inhibitor project, SKKanGAS strain, BacTiter-Glo luminescence; 6 h; inhibition, % at 7.5 µM; hit rate 1.3% among 300,000; AID 1662, 2009;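 active = mean replicate score, as percent of positive control median, at least 50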;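 note: strain carries kanamycin resistance gene driven by streptokinase promoter and grows in 40 µg/ml kanamycin; loss of luminescence reflects streptokinase promoter inhibition or plain growth inhibition; 0% = median of DMSO wells and 100% = positive control at its reference dose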
T cruzi repl: inhibitors of intracellular T. cruzi growth, primary screen, luminescence, NIH3T3 host cells | T. cruzi beta-gal in NIH3T3, 90 h | inhibition, % (test concentration not listed) | hit rate 1.4% among 300,000 | AID 1885, 2009;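 active = mean inhibition across valid replicates above about 55%, limit read from the data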;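 note: signal also drops with host cell toxicity which is not excluded here; 0% = plate median of DMSO wells and 100% = zero luminescence signal; higher percent means less beta-gal luminescence so fewer parasites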
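Incubation – ≥90 h infection period, 3 h prior cell attachment · System – NIH/3T3 fibroblasts plus reporter T. cruzi · Doses – compound pinned at 50 nL/well, DMSO · Read-out basis – percent inhibition of parasite-derived β-gal signal · Signal – luminescent β-galactosidase signal after 60 min lysis · Also added – 5000 T. cruzi trypomastigotes/well · Medium – Low-serum DMEM with 2% FBS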
Calb FLC: C. albicans growth inhibition with fluconazole, primary screen, CaCi-2 strain, Alamar Blue fluorescence; growth inhibition, % (test concentration not listed); C. albicans CaCi-2 (fluconazole-resistant clinical isolate) + fluconazole, 48 h; AID 1979, 2009; hit rate 0.57% among 300,000;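 active = growth inhibition above about 58% in most replicates, limit read from the data, passing the limit was not always enough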;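 note: all wells also contain fluconazole at 8 µg/ml as a sub-toxic cotreatment; 0% = median of DMSO wells and 100% = median of geldanamycin control wells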
Beta cell apopt: inhibitors of cytokine-induced beta cell apoptosis, primary screen, luminescence; INS-1E cytokine-induced death, ATP luminescence, 48 h; percent of positive-control rescue, neutral wells zero; protection from apoptosis, % (concentration not given with the values); hit rate 0.8% among 300,000; AID 435005, 2010;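 active = Every replicate reaches about 75%, or at least half do and their mean reaches it too, limit read from the data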;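 note: 0% = cytokine-treated negative control wells and 100% = positive control rescue; higher means more ATP so stronger rescue from cytokine killing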
* marks the source's active call; other numbers are inactive results; ? = inconclusive; nt = not tested or not shown. Compounds with a hit are over-represented: about 5.7% of the library has one in this group of screens.

SMILES | CSC inhib | Mdm2-MdmX inh | SKKanGAS inh | T cruzi repl | Calb FLC | Beta cell apopt
O=C(O)c1ccccc1C(=O)NNc1ccc(Cl)cc1 | 91* | 13 | -3 | -11 | -28 | -4
CCOc1ncccc1C(=O)OCC(=O)c1ccc(Br)s1 | 0 | 19 | nt | nt | nt | -2
Cc1ccc(CN(c2ccc(C(=O)N3CCCC3)cc2)S(C)(=O)=O)cc1 | 3 | 21 | 67* | -11 | -1 | -18
N=C1S/C(=C\c2cn[nH]c2-c2ccc(F)cc2)C(=O)N1c1ccccc1F | 73 | -28 | 60* | -4 | 24 | -26
Cc1ccc(OCCn2cnc3cc([N+](=O)[O-])ccc3c2=O)cc1 | 3 | 14 | 9 | 72* | -4 | -2
Cc1cc(C)n(-c2nc(SCC(=O)O)c3c4c(sc3n2)CCCC4)n1 | 13 | 21 | 57* | 42 | 5 | 1
O=C(Nc1nc2ccc(S(=O)(=O)N3CCCCC3)cc2s1)C1CCCO1 (configuration not stated) | 9 | 4 | -2 | 14 | 7 | 0
O=[N+]([O-])c1cccc(-c2csc(Nc3ccccc3)n2)c1 | 94* | -80 | nt | 28 | -29 | 10
Cc1cc(/C=N/NC(N)=S)c(C)n1-c1cccc(Cl)c1 | 1 | 38 | 0 | 73* | 104* | -4
COC(=O)c1ccc(CN2CCCC(CCC(=O)NCc3ccc(C)o3)C2)cc1 (configuration not stated) | -10 | 16 | 5 | 69* | 3 | -4
CC(=O)Nc1ccc(NC(=O)c2cccc3c2-c2ccccc2C3=O)cc1 | 14 | -2 | -14 | -37 | 1 | 3
O=S(=O)(c1ccccc1)N1CCN(c2ccnc3cc(Cl)ccc23)CC1 | 5 | 30 | 3 | 16 | 22 | 33
Cc1ccc(S(=O)(=O)/N=C2/C=C(Sc3ncn[nH]3)C(=O)c3ccccc32)c(C)c1 | 103* | nt | nt | nt | nt | 129*
Cc1cccc(N2NC(=O)/C(=C/c3ccc(-c4ccc(Cl)c(C(=O)O)c4)o3)C2=O)c1 | nt | nt | -7 | -14 | 103* | nt
Oc1ccccc1C1CCCCC1c1ccccc1 (configuration not stated) | 76* | nt | ? | 10 | -9 | 13
COc1ccc(C2c3ccc(O)cc3Oc3ncn(Cc4ccco4)c(=N)c32)cc1 (configuration not stated) | 20 | 20 | 6 | 50 | 1 | -3
COc1ccccc1C(C)NC(=O)c1ccc(S(=O)(=O)NCc2ccco2)cc1 (configuration not stated) | 0 | 10 | nt | nt | nt | -1
COc1ccccc1-c1cn[nH]c1-c1ccc(OCc2ccccc2)cc1O | 34 | 13 | 48 | 26 | -1 | -2
Cc1sc2nc(CSC(C)C(=O)NC3(C#N)CCCCC3)[nH]c(=O)c2c1C (configuration not stated) | nt | 20 | nt | nt | nt | nt
CC(=O)Nc1ccc(NC(=O)CSc2nnc(NC(=O)c3ccc(Br)o3)s2)cc1 | 28 | 21 | 73* | -13 | -7 | 17
O=C(O)c1ccccc1-c1ccccc1C(=O)NNc1ccc([N+](=O)[O-])cc1 | 10 | 8 | 2 | -6 | -4 | -1
Cc1cc(=O)n2[nH]c(-c3ccccc3)cc2n1 | 6 | 3 | -2 | -11 | 7 | 0
O=C(c1cc(F)c(F)cc1Cl)N1CCN(c2ncccn2)CC1 | 6 | 2 | 6 | -13 | -4 | -7
CC(=O)Nc1ccc2nc(NC(=O)CN3CCOCC3)sc2c1 | -6 | 0 | -2 | -2 | -3 | 0
CCOC(=O)c1cnc(Nc2nc3ccccc3o2)nc1CSC(=S)N(CC)CC | nt | 42 | 19 | 61* | 4 | 19
CN(CC(=O)Nc1ccc(N2CCOCC2)cc1)C(=O)CSc1ccc(F)cc1 | -12 | 20 | -1 | 1 | 6 | 2
COc1ccc(C(C(=O)NC2CCCC2)N(CCO)C(=O)Cn2nnc(-c3ccc(C)o3)n2)cc1OC (configuration not stated) | -54 | 16 | -1 | 4 | 14 | 0
